Assays:
MT4 [1] = assay: Protection of MT-4 cells against the cytopathic effect of HIV-2 (8 days); type: functional, cell-based; details: Homo sapiens, MT4, 192 h
Method in brief: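 MT-4 cells (1×10^4/well, RPMI/10% FCS) with compound dilutions, infected with HIV-2 ROD at 100 CCID50 (MOI 0.01). Stock from persistently infected CEM supernatant.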

MT4 [2] = assay: Cytotoxic concentration required to reduce viability of mock-infected MT-4 cells (4 days); type: functional; details: Homo sapiens, MT4, 96 h
Method in brief: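 Mock-infected MT-4 cells, 1×10^4/well, incubated with serial compound dilutions (DMSO stock 100 mg/mL diluted in RPMI/10% FCS) for 4 days at 37 °C, run alongside the antiviral test.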

[3] = Selectivity Index measured as the ratio of CC50 to that of EC50 (HIV-2) values.; type: functional
Method in brief: (§1)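 HIV-2 ROD (100 CCID50, MOI 0.01) infected 1×10^4 MT-4 cells per well in RPMI/10% FCS containing compound dilutions, made from a 100 mg/mL DMSO stock. After 8 days at 37 °C, MTT read viability. […] The CC50 comes from parallel mock-infected MT-4 cultures by MTT over 4 days. The index is the CC50/EC50 ratio.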

[4] = Selectivity Index measured as the ratio of CC50 to that of EC50 (HIV-1) values.; type: functional
Method in brief: (§2)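 HIV-1 IIIB (100 CCID50, MOI 0.01) was added to 1×10^4 MT-4 cells per well in RPMI/10% FCS with serial compound dilutions, made from a 100 mg/mL DMSO stock. After 4 days at 37 °C, viable cells were counted by MTT. […] SI = CC50/EC50.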

MT4 [5] = assay: Protection of MT-4 cells against the cytopathic effect of HIV-1 (4 days); type: functional, cell-based; details: Homo sapiens, MT4, 96 h
Method in brief: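 MT-4 cells (1×10^4/well, RPMI/10% FCS) with compound dilutions, infected with HIV-1 IIIB at 100 CCID50 (MOI 0.01). Stock from persistently infected H9/IIIB supernatant, titrated in C8166 by syncytia scoring.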

[6] = Selectivity Index measured as the ratio of CC50 to that of EC50(HIV-2) values.; type: functional; method in brief: as §1
[7] = Selectivity Index measured as the ratio of CC50 to that of EC50(HIV-1) values.; type: functional; method in brief: as §2

SMILES	EC50 (MT4 [1]) [µM]	CC50 (MT4 [2]) [µM]	Selectivity index [3]	Selectivity index [4]	EC50 (MT4 [5]) [µM]	Selectivity index [6]	Selectivity index [7]
C[C@H](Cn1cnc2c(O)nc(N)nc21)OCP(=O)(O)O	30	> 48	1.6	2.5	19		
C[C@H](Cn1nnc2c(O)nc(N)nc21)OCP(=O)(O)O	200	> 400	2	> 4.3	93		
C[C@@H](Cn1nc2nc(N)nc(O)c2n1)OCP(=O)(O)O	73	> 400			53	> 5.5	> 7.5
C[C@@H](Cn1cnc2c(O)nc(N)nc21)OCP(=O)(O)O	4.5	> 400	> 89	> 89	4.5		
Nc1nc2c(ncn2CCOCP(=O)(O)O)c(=O)[nH]1 [GS-438]	0.2	2.4	12	12.6	0.19		
C[C@H](Cn1nc2nc(N)nc(O)c2n1)OCP(=O)(O)O	> 400	> 400			> 400		
Cc1cn([C@H]2C[C@H](N=[N+]=[N-])[C@@H](CO)O2)c(=O)[nH]c1=O [ZIDOVUDINE]		> 20					
C[C@@H](Cn1nnc2c(O)nc(N)nc21)OCP(=O)(O)O	12.5	> 400	> 32	> 33	12		

From ChEMBL document CHEMBL1128695, “Synthesis and antiviral activity of 8-aza analogs of chiral [2-(phosphonomethoxy) propyl]guanines” (J Med Chem, 1995)
